{"source": "ChEMBL document CHEMBL1629416", "about": "“Developing dual functional allosteric modulators of GABA(A) receptors” (Bioorg Med Chem, 2010)", "key": {"[1]": {"target": "T1, GABA-A receptor; alpha-5/beta-3/gamma-2 (Homo sapiens, UniProt P18507+P28472+P31644)", "T1 sequence (P18507 whole entry)": "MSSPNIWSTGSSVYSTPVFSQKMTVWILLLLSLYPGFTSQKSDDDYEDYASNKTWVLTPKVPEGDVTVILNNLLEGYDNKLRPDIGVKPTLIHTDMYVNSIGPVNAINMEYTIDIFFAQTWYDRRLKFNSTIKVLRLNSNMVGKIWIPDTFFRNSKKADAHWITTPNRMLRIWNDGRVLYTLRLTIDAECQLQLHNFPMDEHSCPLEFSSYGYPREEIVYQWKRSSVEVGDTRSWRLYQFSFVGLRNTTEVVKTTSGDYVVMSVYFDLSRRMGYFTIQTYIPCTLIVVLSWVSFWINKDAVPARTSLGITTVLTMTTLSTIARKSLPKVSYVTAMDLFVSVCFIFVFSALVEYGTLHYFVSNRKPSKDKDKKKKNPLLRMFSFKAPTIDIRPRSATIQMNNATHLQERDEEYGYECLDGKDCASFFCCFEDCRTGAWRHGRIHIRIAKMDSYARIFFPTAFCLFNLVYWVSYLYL", "T1 sequence (P28472 whole entry)": "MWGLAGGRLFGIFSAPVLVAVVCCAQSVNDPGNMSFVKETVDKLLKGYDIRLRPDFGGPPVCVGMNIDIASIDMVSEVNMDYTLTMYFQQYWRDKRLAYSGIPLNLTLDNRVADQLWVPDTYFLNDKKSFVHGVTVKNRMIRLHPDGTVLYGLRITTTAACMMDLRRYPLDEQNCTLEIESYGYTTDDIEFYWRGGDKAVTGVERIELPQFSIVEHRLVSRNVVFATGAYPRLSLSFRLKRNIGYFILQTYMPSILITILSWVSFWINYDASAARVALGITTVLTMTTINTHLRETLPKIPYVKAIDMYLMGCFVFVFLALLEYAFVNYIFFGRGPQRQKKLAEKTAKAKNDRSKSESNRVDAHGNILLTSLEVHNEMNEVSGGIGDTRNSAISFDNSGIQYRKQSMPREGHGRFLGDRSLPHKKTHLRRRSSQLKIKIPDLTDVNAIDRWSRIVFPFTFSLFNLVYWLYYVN", "T1 sequence (P31644 whole entry)": "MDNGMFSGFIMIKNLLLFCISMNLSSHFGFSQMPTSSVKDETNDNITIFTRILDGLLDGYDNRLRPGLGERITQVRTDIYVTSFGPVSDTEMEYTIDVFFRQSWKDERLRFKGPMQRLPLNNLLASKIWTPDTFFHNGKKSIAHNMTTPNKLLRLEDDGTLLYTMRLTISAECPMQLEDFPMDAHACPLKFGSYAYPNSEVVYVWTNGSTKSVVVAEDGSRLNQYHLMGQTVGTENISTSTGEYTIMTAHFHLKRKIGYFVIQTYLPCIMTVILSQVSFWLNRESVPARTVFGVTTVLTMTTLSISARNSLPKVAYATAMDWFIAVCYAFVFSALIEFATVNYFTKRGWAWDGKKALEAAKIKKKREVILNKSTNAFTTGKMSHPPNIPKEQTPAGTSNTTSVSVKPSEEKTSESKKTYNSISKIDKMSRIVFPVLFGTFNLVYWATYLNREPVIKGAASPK", "test": "Displacement of [3H]flunitrazepam from human alpha5beta3gamma2 GABA receptor in Sf9 membranes after 1 hr by liquid scintillation counting", "outline": "(§1)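 [3H]Flunitrazepam (3 nM) competition on recombinant Sf9 membranes co-expressing α, β and γ2 subunits. Compound incubated 1 h at 4 °C in 20 mM Tris–citrate, 200 mM NaCl, pH 7.8, with membrane protein.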"}, "[2]": {"target": "T2, GABA-A receptor; alpha-5/beta-3/gamma-2 (Homo sapiens) (UniProt P18507+P28472+P31644)", "test": "Negative allosteric modulation of human alpha5beta3gamma2 GABA receptor expressed in Xenopus laevis oocytes at 1 uM", "type": "cell-based", "details": "Oocyte", "outline": "(§2)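 Two-electrode voltage clamp on oocytes expressing human α/β/γ2 subtypes, used 2–10 days after injection. […] Baseline was the mean of three GABA-alone pulses. Result is % modulation, mean ± SEM over individual oocytes.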"}, "[3]": {"target": "T3, GABA-A receptor; alpha-2/beta-3/gamma-2 (Homo sapiens) (UniProt P18507+P28472+P47869)", "test": "Positive allosteric modulation of human alpha2beta3gamma2 GABA receptor expressed in Xenopus laevis oocytes at 1 uM", "type": "cell-based", "details": "Oocyte", "outline": "as §2"}, "[4]": {"target": "T4, GABA-A receptor; alpha-2/beta-3/gamma-2 (Homo sapiens, UniProt P18507+P28472+P47869)", "T4 sequence (P18507 whole entry)": "T1 sequence (P18507 whole entry)", "T4 sequence (P28472 whole entry)": "T1 sequence (P28472 whole entry)", "T4 sequence (P47869 whole entry)": "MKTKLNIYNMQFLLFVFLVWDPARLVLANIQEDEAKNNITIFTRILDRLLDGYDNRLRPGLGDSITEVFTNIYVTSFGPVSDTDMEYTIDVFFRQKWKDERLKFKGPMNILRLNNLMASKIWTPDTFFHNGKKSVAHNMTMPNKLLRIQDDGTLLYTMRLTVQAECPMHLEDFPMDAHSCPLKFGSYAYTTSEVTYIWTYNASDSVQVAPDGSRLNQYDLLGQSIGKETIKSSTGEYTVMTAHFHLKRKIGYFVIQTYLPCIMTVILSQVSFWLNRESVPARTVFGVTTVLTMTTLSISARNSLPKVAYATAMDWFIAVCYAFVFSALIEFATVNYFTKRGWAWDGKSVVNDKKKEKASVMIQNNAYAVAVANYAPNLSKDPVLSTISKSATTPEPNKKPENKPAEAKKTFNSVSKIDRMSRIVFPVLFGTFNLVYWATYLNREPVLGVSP", "test": "Displacement of [3H]flunitrazepam from human alpha2beta3gamma2 GABA receptor in Sf9 membranes after 1 hr by liquid scintillation counting", "outline": "as §1"}, "[5]": {"target": "T5, GABA-A receptor; alpha-3/beta-3/gamma-2 (Homo sapiens, UniProt P18507+P28472+P34903)", "T5 sequence (P18507 whole entry)": "T1 sequence (P18507 whole entry)", "T5 sequence (P28472 whole entry)": "T1 sequence (P28472 whole entry)", "T5 sequence (P34903 whole entry)": "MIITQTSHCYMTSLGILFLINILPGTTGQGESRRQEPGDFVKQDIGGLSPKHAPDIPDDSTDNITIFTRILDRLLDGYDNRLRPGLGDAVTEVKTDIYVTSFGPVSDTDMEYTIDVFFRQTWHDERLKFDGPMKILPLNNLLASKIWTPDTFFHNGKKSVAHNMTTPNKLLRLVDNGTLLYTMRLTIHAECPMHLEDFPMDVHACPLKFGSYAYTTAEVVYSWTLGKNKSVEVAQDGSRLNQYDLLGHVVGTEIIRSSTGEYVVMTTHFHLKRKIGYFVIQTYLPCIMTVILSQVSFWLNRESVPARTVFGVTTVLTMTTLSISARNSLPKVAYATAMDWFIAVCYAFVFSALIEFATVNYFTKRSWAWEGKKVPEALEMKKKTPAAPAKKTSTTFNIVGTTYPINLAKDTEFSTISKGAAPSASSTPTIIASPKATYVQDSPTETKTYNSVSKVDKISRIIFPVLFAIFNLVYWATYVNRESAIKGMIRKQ", "test": "Binding affinity to human alpha3beta3gamma2 GABA receptor expressed in Xenopus laevis oocytes", "type": "cell-based, Oocyte"}, "[6]": {"target": "T6, GABA-A receptor; alpha-1/beta-2/gamma-2 (Homo sapiens) (UniProt P14867+P47870+P18507)", "test": "Positive allosteric modulation of human alpha1beta2gamma2 GABA receptor expressed in Xenopus laevis oocytes at 1 uM", "type": "cell-based", "details": "Oocyte", "outline": "as §2"}, "[7]": {"target": "GABA-A receptor; alpha-3/beta-3/gamma-2 (Homo sapiens) (UniProt P18507+P28472+P34903)", "test": "Positive allosteric modulation of human alpha3beta3gamma2 GABA receptor expressed in Xenopus laevis oocytes at 1 uM", "type": "cell-based", "details": "Oocyte", "outline": "as §2"}, "[8]": {"target": "T6, GABA-A receptor; alpha-1/beta-2/gamma-2 (Homo sapiens)", "test": "Effect on human alpha1beta2gamma2 GABA receptor expressed in Xenopus laevis oocytes at 10 uM", "type": "cell-based", "details": "Oocyte"}, "[9]": {"target": "T4, GABA-A receptor; alpha-2/beta-3/gamma-2", "test": "Binding affinity to human alpha2beta3gamma2 GABA receptor expressed in Xenopus laevis oocytes", "type": "cell-based, Oocyte"}, "[10]": {"target": "T1, GABA-A receptor; alpha-5/beta-3/gamma-2", "test": "Binding affinity to human alpha5beta3gamma2 GABA receptor expressed in Xenopus laevis oocytes", "type": "cell-based, Oocyte"}, "[11]": {"target": "T3, GABA-A receptor; alpha-2/beta-3/gamma-2 (Homo sapiens)", "test": "Negative allosteric modulation of human alpha2beta3gamma2 GABA receptor expressed in Xenopus laevis oocytes at 1 uM", "type": "cell-based", "details": "Oocyte", "outline": "as §2"}, "[12]": {"target": "T2, GABA-A receptor; alpha-5/beta-3/gamma-2 (Homo sapiens)", "test": "Positive allosteric modulation of human alpha5beta3gamma2 GABA receptor expressed in Xenopus laevis oocytes at 1 uM", "type": "cell-based", "details": "Oocyte", "outline": "as §2"}}, "note": "Several values for one entry are separate records, joined by “and”; a condition that tells them apart may be missing. Equal entries are not always repeated. Activity calls are given as the source filed them. The calls are words filed in the database; no cut-off is given here.", "data": [{"smiles": "Nc1c2c(nc3c(-c4cncnc4)cccc13)CN(C1CCC1)C2=O", "values": [{"measurement": "Ki", "setting": "[1]", "result": 12, "unit": "nM"}, {"measurement": "Activity", "setting": "[2]", "result": 2, "unit": "%"}, {"measurement": "Activity", "setting": "[3]", "result": 18, "unit": "%"}, {"measurement": "Ki", "setting": "[4]", "result": 1.5, "unit": "nM"}]}, {"smiles": "Nc1c2c(nc3c(-c4ncccn4)cccc13)CN(C1CCC1)C2=O", "values": [{"measurement": "Ki", "setting": "[1]", "result": 14, "unit": "nM"}, {"measurement": "EC50", "setting": "[5]", "result": 77, "unit": "nM"}, {"measurement": "Activity", "setting": "[2]", "result": "46% and 32%"}, {"measurement": "Activity", "setting": "[6]", "result": 1, "unit": "%"}, {"measurement": "Activity", "setting": "[7]", "result": 40, "unit": "%"}, {"measurement": "Activity", "setting": "[3]", "result": "44% and 38%"}, {"measurement": "Activity", "setting": "[8]", "result": "inactive"}, {"measurement": "EC50", "setting": "[9]", "result": 34, "unit": "nM"}, {"measurement": "Ki", "setting": "[4]", "result": 8.3, "unit": "nM"}, {"measurement": "EC50", "setting": "[10]", "result": 206, "unit": "nM"}]}, {"smiles": "CC1CN(C(=O)c2nnc3c(-c4ncccn4)cccc3c2N)C1", "values": [{"measurement": "Activity", "setting": "[2]", "result": 35, "unit": "%"}, {"measurement": "Activity", "setting": "[3]", "result": 14, "unit": "%"}]}, {"smiles": "Nc1c(C(=O)N2CC(F)(F)C2)nnc2c(-c3ncccn3)cccc12", "values": [{"measurement": "Activity", "setting": "[2]", "result": 4, "unit": "%"}, {"measurement": "Activity", "setting": "[3]", "result": 6, "unit": "%"}]}, {"smiles": "Nc1c(C(=O)N2CC(F)(F)C2)nnc2c(-c3ncccn3)c(F)ccc12", "values": [{"measurement": "Activity", "setting": "[11]", "result": 7, "unit": "%"}, {"measurement": "Activity", "setting": "[12]", "result": 13, "unit": "%"}]}, {"smiles": "Nc1c(C(=O)NC2CC2)nnc2c(-c3ncccn3)cccc12", "values": [{"measurement": "Activity", "setting": "[2]", "result": 5, "unit": "%"}, {"measurement": "Activity", "setting": "[3]", "result": 54, "unit": "%"}]}, {"smiles": "Nc1c(C(=O)N2CCC2)nnc2c(-c3ncccn3)c(F)ccc12", "values": [{"measurement": "Activity", "setting": "[3]", "result": 8, "unit": "%"}, {"measurement": "Activity", "setting": "[12]", "result": 10, "unit": "%"}]}]}
